Data set [1] concerns the target T1, AChE (Homo sapiens, UniProt P22303). As to the kind of experiment: In vitro AChE inhibitory activity. Type of data set: biochemical. The settings on record: for AChE IC50: mean ± SD (n = 3).
In data set [2] the target is BuChE (Homo sapiens, UniProt P06276). As to the kind of experiment: In vitro BuChE inhibitory activity. Type of data set: biochemical. The settings on record: for BuChE IC50: mean ± SD (n = 3).
The target of data set [3] is BACE1 (Homo sapiens, UniProt P56817). As to the kind of experiment: BACE1 inhibitory activity, FRET-based assay kit. Type of data set: biochemical.
BACE1, sequence (P56817 46-501): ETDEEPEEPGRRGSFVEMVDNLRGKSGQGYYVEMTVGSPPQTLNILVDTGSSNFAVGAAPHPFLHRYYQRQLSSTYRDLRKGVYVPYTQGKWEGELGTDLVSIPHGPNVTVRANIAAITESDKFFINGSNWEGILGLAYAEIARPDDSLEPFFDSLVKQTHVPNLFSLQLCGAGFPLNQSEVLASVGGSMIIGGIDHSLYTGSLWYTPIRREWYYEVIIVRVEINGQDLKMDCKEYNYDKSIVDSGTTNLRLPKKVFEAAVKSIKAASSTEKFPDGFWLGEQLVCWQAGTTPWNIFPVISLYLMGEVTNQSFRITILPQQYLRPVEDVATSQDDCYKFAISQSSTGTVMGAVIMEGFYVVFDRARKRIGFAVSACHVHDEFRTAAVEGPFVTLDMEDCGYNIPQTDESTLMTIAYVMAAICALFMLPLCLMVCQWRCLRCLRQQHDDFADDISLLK
Data set [4] deals with T1, AChE. As to the kind of experiment: Kinetic characterization of AChE inhibition. The format is biochemical.
Data set [5] can be described thus: Metal chelating activity by UV-visible spectrometry, mole ratio method. The settings on record: UV 200-600 nm, methanol, 5d 20 μM, Fe3+ 0-50 μM, 30 min room temperature. The format is physicochemical. In outline:
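Test compound (20 μM in absolute methanol) was titrated with FeCl3 (0–50 μM Fe3+) and incubated 30 min at room temperature. UV absorption from 200 to 600 nm was recorded with and without Fe3+ in a 1 cm quartz cuvette. Complex stoichiometry was taken from the mole ratio method.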

“Also recorded” adds a separate entry of the source.

BuChE, sequence (P06276 29-602): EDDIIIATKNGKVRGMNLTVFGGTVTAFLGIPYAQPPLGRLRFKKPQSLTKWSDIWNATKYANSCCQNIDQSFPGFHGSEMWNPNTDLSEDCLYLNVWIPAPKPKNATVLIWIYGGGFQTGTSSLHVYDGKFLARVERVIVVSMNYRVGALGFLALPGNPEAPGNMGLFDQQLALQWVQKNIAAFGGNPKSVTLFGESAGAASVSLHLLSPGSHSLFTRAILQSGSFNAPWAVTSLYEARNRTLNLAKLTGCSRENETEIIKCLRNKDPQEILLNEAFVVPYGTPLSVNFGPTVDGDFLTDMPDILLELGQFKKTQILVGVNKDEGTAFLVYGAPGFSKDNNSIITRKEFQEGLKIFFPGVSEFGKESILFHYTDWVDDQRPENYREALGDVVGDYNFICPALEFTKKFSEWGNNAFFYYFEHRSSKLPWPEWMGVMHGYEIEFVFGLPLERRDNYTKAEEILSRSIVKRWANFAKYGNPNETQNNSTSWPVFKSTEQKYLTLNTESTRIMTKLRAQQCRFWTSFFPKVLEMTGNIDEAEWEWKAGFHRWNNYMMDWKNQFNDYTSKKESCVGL
T1 sequence (P22303 32-614): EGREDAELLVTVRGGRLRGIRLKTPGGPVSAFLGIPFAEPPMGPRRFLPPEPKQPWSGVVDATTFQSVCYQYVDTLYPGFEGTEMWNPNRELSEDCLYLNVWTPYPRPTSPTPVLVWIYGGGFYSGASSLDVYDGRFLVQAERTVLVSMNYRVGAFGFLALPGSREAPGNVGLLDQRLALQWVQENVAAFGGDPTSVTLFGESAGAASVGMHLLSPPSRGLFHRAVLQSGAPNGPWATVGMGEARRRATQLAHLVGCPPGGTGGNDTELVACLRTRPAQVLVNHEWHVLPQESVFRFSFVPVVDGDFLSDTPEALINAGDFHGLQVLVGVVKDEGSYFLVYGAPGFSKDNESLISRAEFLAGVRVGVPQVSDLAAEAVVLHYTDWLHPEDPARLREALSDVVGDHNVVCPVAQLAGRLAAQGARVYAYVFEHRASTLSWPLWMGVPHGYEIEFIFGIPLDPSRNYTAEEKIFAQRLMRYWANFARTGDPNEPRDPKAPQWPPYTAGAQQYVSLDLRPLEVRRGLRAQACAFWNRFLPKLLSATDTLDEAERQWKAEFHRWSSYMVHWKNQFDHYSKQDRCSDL

With `Cn1cc(-c2cc(C(=O)NN=Cc3ccccc3)no2)c2ccccc21` [Compound 5a, N'-Benzylidene-5-(1-methyl-1H-indol-3-yl)isoxazole-3-carbohydrazide], the “AChE IC50” value in data set [1] is listed as “no inhibitory potencies”. The “BuChE IC50” value in data set [2] is “no inhibitory potencies”.

One may read the IC50 as the concentration that inhibits the measured activity by half. A lower IC50 goes with higher potency. On to `Cn1cc(-c2cc(C(=O)NN=Cc3ccccc3O)no2)c2ccccc21` [Compound 5b, N'-(2-Hydroxybenzylidene)-5-(1-methyl-1H-indol-3-yl)isoxazole-3-carbohydrazide], for which the IC50 in data set [2] is 92.8 ± 2.29 µM; in data set [3], 2.79 ± 0.52 µM.

The term Ki denotes the equilibrium dissociation constant of an inhibitor or competing ligand from its target. Lower therefore signals a stronger hold on the target. As to `COc1cccc(C=NNC(=O)c2cc(-c3cn(C)c4ccccc34)on2)c1` [Compound 5d, N'-(3-Methoxybenzylidene)-5-(1-methyl-1H-indol-3-yl)isoxazole-3-carbohydrazide], the IC50 in data set [1] was found to be 29.5 ± 0.31 µM; in data set [3] it was 2.85 ± 0.09 µM. Moreover, the “BuChE IC50” value in data set [2] is “no notable inhibition; also recorded: no potency”. Further, the Ki in data set [4] is 19.3 µM. In addition, the “inhibition pattern on AChE” value in data set [4] (Lineweaver-Burk: Km increased, Vmax unchanged) was “competitive”. Moreover, the “metal chelating ability against Fe3+” value in data set [5] was “had biometal chelation ability”.

In data set [1], `COc1cccc(C=NNC(=O)c2cc(-c3cn(C)c4ccccc34)on2)c1O` [Compound 5g, N'-(2-Hydroxy-3-methoxybenzylidene)-5-(1-methyl-1H-indol-3-yl)isoxazole-3-carbohydrazide] had a 50% inhibitory concentration (IC50) of 63.8 ± 4.04 µM.

With `Cn1cc(-c2cc(C(=O)NN=Cc3ccccc3F)no2)c2ccccc21` [Compound 5h, N'-(2-Fluorobenzylidene)-5-(1-methyl-1H-indol-3-yl)isoxazole-3-carbohydrazide], in data set [1], the “AChE IC50” value was “no potency”.

In the case of `Cn1cc(-c2cc(C(=O)NN=Cc3ccccc3Cl)no2)c2ccccc21` [Compound 5i, N'-(2-Chlorobenzylidene)-5-(1-methyl-1H-indol-3-yl)isoxazole-3-carbohydrazide], the “AChE IC50” value in data set [1] is reported as “no potency”.

Turning to `Cn1cc(-c2cc(C(=O)NN=Cc3cccc(Br)c3)no2)c2ccccc21` [Compound 5j, N'-(3-Bromobenzylidene)-5-(1-methyl-1H-indol-3-yl)isoxazole-3-carbohydrazide], the “AChE IC50” value in data set [1] was “no potency”. The compound further returned an IC50 in data set [3] of 1.99 ± 0.15 µM.

In data set [2], `Cn1cc(-c2cc(C(=O)NN=Cc3cccc([N+](=O)[O-])c3)no2)c2ccccc21` [Compound 5k, N'-(3-Nitrobenzylidene)-5-(1-methyl-1H-indol-3-yl)isoxazole-3-carbohydrazide] showed a half-inhibitory concentration (IC50) of 71.3 ± 0.76 µM.

For the origin of these results see paper PMC11387822 (Scientific Reports, 2024).
